Assay results taken from ChEMBL document CHEMBL4325889, “Natural products hybrids: 3,5,4'-Trimethoxystilbene-5,6,7-trimethoxyflavone chimeric analogs as potential cytotoxic agents against diverse human cancer cells” (Eur J Med Chem, 2019).

Experiments:
Type in all cases: functional
HL-60(TB) = assay: Growth inhibition of human HL-60(TB) cells at 10 uM after 48 hrs by SRB assay relative to control; settings: HL-60, 48 h, read-out: GI
Summary of the method: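 Run at NCI under its standard single-dose protocol against a leukemia cell panel. Cells were exposed to 10 µM; growth was read by sulforhodamine B staining of cellular protein and expressed as % growth inhibition versus untreated control. Values above 100% mean the cell population fell below the starting count (cytocidal). Each value is the average of duplicates.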

SNB-75 = assay: Growth inhibition of human SNB75 cells at 10 uM after 48 hrs by SRB assay relative to control; settings: SNB-75, 48 h, read-out: GI
Summary of the method: (§1)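 NCI screen against its human cancer cell line panel by the standard NCI protocol, SRB protein stain. Single dose of 10 μM. Percent growth inhibition versus control; values above 100% mean the cell population fell below the starting number. Each value is the mean of duplicates.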

U-251 = assay: Growth inhibition of human U251 cells at 10 uM after 48 hrs by SRB assay relative to control; settings: U-251, 48 h, read-out: GI; summary of the method: as §1
SR = assay: Growth inhibition of human SR cells at 10 uM after 48 hrs by SRB assay relative to control; settings: read-out: GI; summary of the method: as §1
HT-29 = assay: Growth inhibition of human HT-29 cells at 10 uM after 48 hrs by SRB assay relative to control; settings: HT-29, 48 h, read-out: GI
Summary of the method: (§2)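 Screened at the National Cancer Institute by the standard NCI protocol using the sulforhodamine B assay, which measures cellular protein. Single dose of 10 µM. Result is percent growth inhibition; values above 100% mean cell number fell below the initial population. Values are the average of duplicates.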

Malme-3M = assay: Growth inhibition of human MALME-3M cells at 10 uM after 48 hrs by SRB assay relative to control; settings: read-out: GI; summary of the method: as §2
MDA-MB-435 = assay: Growth inhibition of human MDA-MB-435 cells at 10 uM after 48 hrs by SRB assay relative to control; settings: MDA-MB-435, 48 h, read-out: GI; summary of the method: as §2
SK-MEL-5 = assay: Growth inhibition of human SK-MEL-5 cells at 10 uM after 48 hrs by SRB assay relative to control; settings: SK-MEL-5, 48 h, read-out: GI; summary of the method: as §2
BT-549 = assay: Growth inhibition of human BT549 cells at 10 uM after 48 hrs by SRB assay relative to control; settings: BT-549, 48 h, read-out: GI; summary of the method: as §2
Hs-578T = assay: Growth inhibition of human Hs 578T cells at 10 uM after 48 hrs by SRB assay relative to control; settings: read-out: GI; summary of the method: as §2
UO-31 = assay: Growth inhibition of human UO31 cells at 10 uM after 48 hrs by SRB assay relative to control; settings: UO-31, 48 h, read-out: GI; summary of the method: as §1
K562 = assay: Growth inhibition of human K562 cells at 10 uM after 48 hrs by SRB assay relative to control; settings: K562, 48 h, read-out: GI; summary of the method: as §2
SF-539 = assay: Growth inhibition of human SF539 cells at 10 uM after 48 hrs by SRB assay relative to control; settings: SF-539, 48 h, read-out: GI; summary of the method: as §2
786-0 = assay: Growth inhibition of human 786-0 cells at 10 uM after 48 hrs by SRB assay relative to control; settings: 786-0, 48 h, read-out: GI; summary of the method: as §2
OVCAR-3 = assay: Growth inhibition of human OVCAR3 cells at 10 uM after 48 hrs by SRB assay relative to control; settings: OVCAR-3, 48 h, read-out: GI; summary of the method: as §2
HOP-62 = assay: Growth inhibition of human HOP62 cells at 10 uM after 48 hrs by SRB assay relative to control; settings: HOP-62, 48 h, read-out: GI; summary of the method: as §2
PC-3 = assay: Growth inhibition of human PC3 cells at 10 uM after 48 hrs by SRB assay relative to control; settings: PC-3, 48 h, read-out: GI; summary of the method: as §2
MDA-MB-468 = assay: Growth inhibition of human MDA-MB-468 cells at 10 uM after 48 hrs by SRB assay relative to control; settings: MDA-MB-468, 48 h, read-out: GI; summary of the method: as §2
SW-620 = assay: Growth inhibition of human SW620 cells at 10 uM after 48 hrs by SRB assay relative to control; settings: SW-620, 48 h, read-out: GI; summary of the method: as §1
OVCAR-4 = assay: Growth inhibition of human OVCAR4 cells at 10 uM after 48 hrs by SRB assay relative to control; settings: OVCAR-4, 48 h, read-out: GI; summary of the method: as §2
UACC-62 = assay: Growth inhibition of human UACC62 cells at 10 uM after 48 hrs by SRB assay relative to control; settings: UACC-62, 48 h, read-out: GI; summary of the method: as §1
TK-10 = assay: Growth inhibition of human TK10 cells at 10 uM after 48 hrs by SRB assay relative to control; settings: TK-10, 48 h, read-out: GI; summary of the method: as §1
NCI-H522 = assay: Growth inhibition of human NCI-H522 cells at 10 uM after 48 hrs by SRB assay relative to control; settings: NCI-H522, 48 h, read-out: GI; summary of the method: as §2
HCC 2998 = assay: Growth inhibition of human HCC2998 cells at 10 uM after 48 hrs by SRB assay relative to control; settings: HCC 2998, 48 h, read-out: GI; summary of the method: as §2
SNB-19 = assay: Growth inhibition of human SNB19 cells at 10 uM after 48 hrs by SRB assay relative to control; settings: SNB-19, 48 h, read-out: GI; summary of the method: as §1
HCT-116 = assay: Growth inhibition of human HCT116 cells at 10 uM after 48 hrs by SRB assay relative to control; settings: HCT-116, 48 h, read-out: GI; summary of the method: as §2
A549 = assay: Growth inhibition of human A549 cells at 10 uM after 48 hrs by SRB assay relative to control; settings: A549, 48 h, read-out: GI; summary of the method: as §2
MOLT-4 = assay: Growth inhibition of human MOLT4 cells at 10 uM after 48 hrs by SRB assay relative to control; settings: MOLT-4, 48 h, read-out: GI; summary of the method: as §2
HOP-92 = assay: Growth inhibition of human HOP92 cells at 10 uM after 48 hrs by SRB assay relative to control; settings: HOP-92, 48 h, read-out: GI; summary of the method: as §2
SK-MEL-2 = assay: Growth inhibition of human SK-MEL-2 cells at 10 uM after 48 hrs by SRB assay relative to control; settings: SK-MEL-2, 48 h, read-out: GI; summary of the method: as §2
NCI/ADR-RES = assay: Growth inhibition of human NCI/ADR-RES cells at 10 uM after 48 hrs by SRB assay relative to control; settings: read-out: GI; summary of the method: as §2
COLO 205 = assay: Growth inhibition of human COLO205 cells at 10 uM after 48 hrs by SRB assay relative to control; settings: COLO 205, 48 h, read-out: GI; summary of the method: as §2
SN12C = assay: Growth inhibition of human SN12C cells at 10 uM after 48 hrs by SRB assay relative to control; settings: read-out: GI; summary of the method: as §2

Structure (SMILES)	inhibition of growth at 10 µM (HL-60(TB))	inhibition of growth at 10 µM (SNB-75)	inhibition of growth at 10 µM (U-251)	inhibition of growth at 10 µM (SR)	inhibition of growth at 10 µM (HT-29)	inhibition of growth at 10 µM (Malme-3M)	inhibition of growth at 10 µM (MDA-MB-435)	inhibition of growth at 10 µM (SK-MEL-5)	inhibition of growth at 10 µM (BT-549)	inhibition of growth at 10 µM (Hs-578T)	inhibition of growth at 10 µM (UO-31)	inhibition of growth at 10 µM (K562)	inhibition of growth at 10 µM (SF-539)	inhibition of growth at 10 µM (786-0)	inhibition of growth at 10 µM (OVCAR-3)	inhibition of growth at 10 µM (HOP-62)	inhibition of growth at 10 µM (PC-3)	inhibition of growth at 10 µM (MDA-MB-468)	inhibition of growth at 10 µM (SW-620)	inhibition of growth at 10 µM (OVCAR-4)	further results
COc1cccc(NC(=O)c2cccc(-c3cc(=O)c4c(O)c(OC)c(OC)cc4o3)c2)c1	17.5%	1.94%	23.9%	47.7%	15.6%	12.3%	22.6%	26.8%	30.5%	45.5%	41.7%	16.9%	20.7%	14.2%	10.6%	37.5%	39.3%	46%	18.4%	48%	inhibition of growth at 10 µM (UACC-62): 44.4%; inhibition of growth at 10 µM (TK-10): 6.27%; inhibition of growth at 10 µM (NCI-H522): 59.8%; inhibition of growth at 10 µM (HCC 2998): -3.54%; inhibition of growth at 10 µM (SNB-19): 16.4%; inhibition of growth at 10 µM (HCT-116): 30.7%; inhibition of growth at 10 µM (A549): 26.6%; inhibition of growth at 10 µM (MOLT-4): 24.2%; inhibition of growth at 10 µM (HOP-92): 33.6%; inhibition of growth at 10 µM (SK-MEL-2): 2.64%; inhibition of growth at 10 µM (NCI/ADR-RES): 25.8%; inhibition of growth at 10 µM (COLO 205): 24.3%; inhibition of growth at 10 µM (SN12C): 19%
COc1cc2oc(-c3cccc(C(=O)Nc4ccccc4)c3)cc(=O)c2c(O)c1OC	7.3%	78.2%	63.1%	4.29%	45.9%	35.5%	41.7%	28.3%	39.9%	88.9%	40.3%	2.93%	80.6%	68.5%	29.9%	91.1%	29%	30.6%	5.67%	120%	inhibition of growth at 10 µM (UACC-62): 61.1%; inhibition of growth at 10 µM (TK-10): 39.2%; inhibition of growth at 10 µM (NCI-H522): 8.74%; inhibition of growth at 10 µM (HCC 2998): 10.3%; inhibition of growth at 10 µM (SNB-19): 42.3%; inhibition of growth at 10 µM (HCT-116): 53.7%; inhibition of growth at 10 µM (A549): 39.7%; inhibition of growth at 10 µM (MOLT-4): 0.26%; inhibition of growth at 10 µM (HOP-92): 94.7%; inhibition of growth at 10 µM (SK-MEL-2): 35%; inhibition of growth at 10 µM (NCI/ADR-RES): 20.9%; inhibition of growth at 10 µM (COLO 205): 7.73%; inhibition of growth at 10 µM (SN12C): 25.2%
COc1ccc(NC(=O)c2cccc(-c3cc(=O)c4c(OC)c(OC)c(OC)cc4o3)c2)cc1	21.2%	19.7%	13.9%	18.4%	32.9%	21.4%	23.8%	59.1%	53.1%	41.6%	56.1%	50.4%	27.7%	29.3%	54.3%	31%	38.8%	24.3%	6.52%	15.3%	inhibition of growth at 10 µM (UACC-62): 35.2%; inhibition of growth at 10 µM (TK-10): 15.7%; inhibition of growth at 10 µM (NCI-H522): 39%; inhibition of growth at 10 µM (HCC 2998): 26.3%; inhibition of growth at 10 µM (SNB-19): 8.54%; inhibition of growth at 10 µM (HCT-116): 36.6%; inhibition of growth at 10 µM (A549): 22.4%; inhibition of growth at 10 µM (MOLT-4): 36.8%; inhibition of growth at 10 µM (HOP-92): 52.7%; inhibition of growth at 10 µM (SK-MEL-2): 15.3%; inhibition of growth at 10 µM (NCI/ADR-RES): 47.2%; inhibition of growth at 10 µM (COLO 205): 30.6%; inhibition of growth at 10 µM (SN12C): 35%
